Tests used:
[1] = Pharmacokinetics of saponins in rat plasma after oral gavage of raw; type: in vivo, Sprague–Dawley rats; conditions: for AUC0–t: SD rats, oral administration of SPN extract 1.0 g/kg; for AUC(0-t) / AUC(0-inf) / Cmax / Tmax / half-life: male, Sprague-Dawley, rat, plasma, po, 1 g/kg, oral gavage of raw P. notoginseng aqueous extract 1 g/kg, n = 6, mean ± SD; for AUC(0-t): AUC0–t; for AUC(0-t) / AUC(0-inf) / Cmax / Tmax: male SD rats; for AUC(0-inf): AUC0–∞; for half-life: t1/2, male SD rats; for time in which the maximum plasma concentration was achieved: after oral administration of RPN or SPN aqueous extract
Procedure, shortened: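 Male SD rats (200–250 g, n = 6/group) were acclimatised for 7 d and fasted overnight with water. They received a single oral gavage of aqueous extract at 1 g/kg (5 mL/kg). Heparinized orbital blood was taken pre-dose and at 5 min to 48 h, then centrifuged and stored at −40 °C. Plasma was methanol-precipitated with theophylline internal standard and analysed by MRM. Cmax and Tmax were read directly; AUC and t1/2 were non-compartmental; results are mean ± SD.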

[2] = ref Ma et al. [2021]; cited from earlier work

SMILES | AUC0–t [1] [ng/h/mL] | AUC(0-t) [1] [ng·h/mL] | AUC(0-inf) [1] [ng·h/mL] | Cmax [1] [ng/mL] | Tmax [1] [h] | half-life [1] [h] | time in which the maximum plasma concentration was achieved ([1]; rats) [h] | AUC0–t and Cmax, steamed versus raw group ([1]; oral dose of raw and steamed P. notoginseng aqueous extracts, rats) | detection in rat plasma ([1]; after oral administration of P. notoginseng extracts, rats, listed as GRg5) | bioavailability [2] [%]
CC(C)=CCC[C@](C)(O[C@@H]1O[C@H](CO[C@@H]2O[C@H](CO)[C@@H](O)[C@H](O)[C@H]2O)[C@@H](O)[C@H](O)[C@H]1O)[C@H]1CC[C@]2(C)[C@@H]1[C@H](O)C[C@@H]1[C@@]3(C)CC[C@H](O[C@@H]4O[C@H](CO)[C@@H](O)[C@H](O)[C@H]4O[C@@H]4O[C@H](CO)[C@@H](O)[C@H](O)[C@H]4O)C(C)(C)[C@@H]3CC[C@]12C [Rb1, ginsenoside Rb1] | 5094.06 ± 1453.14 | 15100 ± 2380 | 15200 ± 2440 | 997 ± 144 | 8.67 ± 1.63 | 9.58 ± 1.11 | – | – | – | –
CC(C)=CCC[C@](C)(O[C@@H]1O[C@H](CO)[C@@H](O)[C@H](O)[C@H]1O)[C@H]1CC[C@]2(C)[C@@H]1[C@H](O)C[C@@H]1[C@@]3(C)CC[C@H](O[C@@H]4O[C@H](CO)[C@@H](O)[C@H](O)[C@H]4O[C@@H]4O[C@H](CO)[C@@H](O)[C@H](O)[C@H]4O)C(C)(C)[C@@H]3CC[C@]12C [Rd, ginsenoside Rd] | 1396.89 ± 595.14 | 3630 ± 569 | 4170 ± 733 | 164 ± 28.8 | 8.67 ± 2.73 | 13.9 ± 1.71 | – | – | – | –
CC(C)=CCC[C@](C)(O[C@@H]1O[C@H](CO)[C@@H](O)[C@H](O)[C@H]1O)[C@H]1CC[C@]2(C)[C@@H]1[C@H](O)C[C@@H]1[C@@]3(C)CC[C@H](O)C(C)(C)[C@@H]3[C@@H](O[C@@H]3O[C@H](CO)[C@@H](O)[C@H](O)[C@H]3O[C@@H]3O[C@@H](C)[C@H](O)[C@@H](O)[C@H]3O)C[C@]12C [Re, ginsenoside Re] | – | 87.7 ± 20.7 | 91.7 ± 19.7 | 28.1 ± 13.1 | 1.24 ± 0.49 | 3.16 ± 1.73 | ≤ 1.63 | no significantly difference | – | –
CC(C)=CCC[C@](C)(O[C@@H]1O[C@H](CO)[C@@H](O)[C@H](O)[C@H]1O)[C@H]1CC[C@]2(C)[C@@H]1[C@H](O)C[C@@H]1[C@@]3(C)CC[C@H](O)C(C)(C)[C@@H]3[C@@H](O[C@@H]3O[C@H](CO)[C@@H](O)[C@H](O)[C@H]3O)C[C@]12C [Rg1, ginsenoside Rg1] | 176.63 ± 42.49 | 808 ± 382 | 861 ± 355 | 66.7 ± 32.8 | 9.33 ± 2.07 | 7.92 ± 6.73 | ≤ 9.33 | – | – | –
CC(C)=CC/C=C(\C)[C@H]1CC[C@]2(C)[C@@H]1[C@H](O)C[C@@H]1[C@@]3(C)CC[C@H](O[C@@H]4O[C@H](CO)[C@@H](O)[C@H](O)[C@H]4O[C@@H]4O[C@H](CO)[C@@H](O)[C@H](O)[C@H]4O)C(C)(C)[C@@H]3CC[C@]12C [Rg5, ginsenoside Rg5] | – | – | – | – | – | – | – | – | could not be detected | 0.67

From PMC8172216 (Pharmaceutical Biology, 2021)
